# Publication PMC3505964 (Nucleic Acids Research, 2012)
# Legend:
# [1] = pKa determination from pH-dependent UV absorption; assay type: physicochemical; conditions: 25 °C; for pKa (deprotonation at N1): free nucleoside
# [2] = test system: avian myeloblastosis virus reverse transcriptase (AMV-RT); assay: MALDI-TOF analysis of primer extension products, AMV-RT; assay type: biochemical; conditions: 1 mM each dNTP, 20-mer products
# human DNA polymerase β [3] = biological target: T1, human DNA polymerase β (Homo sapiens, UniProt P06746); assay: MALDI-TOF analysis of primer extension products, pol β; assay type: biochemical; conditions: 1 mM each dNTP, 19-mer and 20-mer products
# In short: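 Unlabelled 16-mer primer (10 pmol) annealed to a 25-mer template (20 pmol; 2′-O-methylguanosine or 8-nitro-2′-O-methylguanosine) at 70°C for 20 min, then room temperature for 15 min. Final pol β was 750 nM, with 1 mM each dNTP. Incubated 37°C for 60 min, stopped at 90°C for 5 min. Desalted on C18 tips (0.1 M TEAA pH 7.0), eluted in 3-HPA/ammonium citrate matrix. Products assigned by calculated m/z against a 20-mer standard mix.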
# [4] = cited from earlier work
# human DNA polymerase β [5] = biological target: T1, human DNA polymerase β; assay: PAGE analysis of primer extension reactions, pol β; assay type: biochemical
# [6] = test system: avian myeloblastosis virus reverse transcriptase (AMV-RT); assay: PAGE analysis of primer extension reactions, AMV-RT; assay type: biochemical; conditions: single dNTPs
# [7] = free nucleoside; cited from earlier work
compound,measurement,setting,value
GCGTACG**CATGCG [ODN4],pKa of 8-nitro-2′-O-methylguanosine within the single-stranded oligonucleotide,[1]; single-stranded ODN GCGTACG**CATGCG,9.1
5′-TCANCATTGGGAGTCGACATAGCGC–3′ [control template],nucleotide incorporated opposite X in extended products,[2],predominantly dC
same,nucleotide incorporated opposite X in extended products,human DNA polymerase β [3],only dC
"Nc1nc2c(nc([N+](=O)[O-])n2C2OC(CO)C(O)C2F)c(=O)[nH]1 (centres unmarked) [2′-fluoro, reference compound]",half-life (depurination),[4]; pH 7.4,72 days
5′-TCANCATTGGGAGTCGACATAGCGC–3′ [8-nitroG template],"dCTP incorporation, level relative to the control",human DNA polymerase β [5]; single dCTP,< 20%
same,increase of dTTP incorporation relative to control,"human DNA polymerase β [5]; single dTTP, from a low level",around 2 fold
same,single dNTP most preferentially inserted,[6],dATP
"Nc1nc2c(nc([N+](=O)[O-])n2[C@@H]2O[C@H](CO)[C@@H](O)[C@H]2O)c(=O)[nH]1 [Compound 6a, 8-Nitroguanosine]",half-life (hydrolytic stability),"[4]; pH 7 and 37°C, ref one published study",0.21 days
same,pKa (deprotonation at N1),[1],8.4
"CO[C@@H]1[C@H](O)[C@@H](CO)O[C@H]1n1c([N+](=O)[O-])nc2c(=O)[nH]c(N)nc21 [Compound 6b, 8-Nitro-2′-O-methylguanosine]",pKa (deprotonation at N1),[1],8.3
Nc1nc2c(ncn2[C@@H]2O[C@H](CO)[C@@H](O)[C@H]2O)c(=O)[nH]1 [guanosine],pKa,[7],9.4
